The source made the active and inactive calls.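 The calls were made as follows: active = inhibition of 30% or more at any tested concentration; inactive = the rest.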
Each molecule was assayed against M1-family alanyl aminopeptidase PfA-M1 [Plasmodium falciparum 3D7] (assay: inhibition of malaria M1 alanyl aminopeptidase – biochemical, QFRET, H-Leu-NHMec substrate, dose response (AID 588686)). Conditions: recombinant PfM1AAP, H-Leu-NHMec fluorogenic cleavage.
Outline: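 Doses: 10-point twofold dilution series from 100 µM, 2% DMSO; test system: recombinant PfM1AAP enzyme; input: PfM1AAP enzyme at 5 µg/mL final; medium: Tris buffer pH 7.5 with 2 mM CoCl2; times: 90 min reaction at room temperature; replicates: each concentration tested in triplicate; measured by: fluorescence at 370/460 nm; reagent: H-Leu-NHMec, 0.1 mM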

Structure (SMILES) | IC50 [µM]
O=C(NCc1ccc2c(c1)OCO2)C1CCN(S(=O)(=O)c2ccc(-c3cncc4ccccc34)s2)CC1 | 11.4
CN(C)c1ccc(CNC(=O)C2CCN(S(=O)(=O)c3ccc(Br)s3)CC2)cc1 | 23.8
CC(C)(C)c1ccc(-c2ccc(S(=O)(=O)N3CCC(C(=O)NCc4ccc5c(c4)OCO5)CC3)s2)cc1 | 49.9

Same assay, conditions: recombinant PfM1AAP, H-Leu-NHMec fluorogenic cleavage; at 100 µM (top of the series)

Structure (SMILES) | inhibition
CC[C@H](C)[C@H](NS(=O)(=O)c1cccs1)C(=O)NCc1ccc(F)cc1 | inactive
CC[C@H](C)[C@H](NC(=O)c1ccc([N+](=O)[O-])cc1)C(=O)NCc1ccc(C(F)(F)F)cc1 | inactive
CC[C@H](C)[C@H](NS(=O)(=O)c1ccc(Br)s1)C(=O)NCc1ccc(C(F)(F)F)cc1 | inactive
CC[C@H](C)[C@H](NC(=O)c1ccc(C(C)(C)C)cc1)C(=O)NCc1ccc(C(F)(F)F)cc1 | inactive
O=C(NCc1ccc2c(c1)OCO2)C1CCN(S(=O)(=O)c2ccc(-c3ccccc3)s2)CC1 | inactive
CC(=O)Nc1cccc(-c2ccc(S(=O)(=O)N3CCC(C(=O)NCc4ccc5c(c4)OCO5)CC3)s2)c1 | inactive
CC[C@H](C)[C@H](NS(=O)(=O)c1ccc(Br)s1)C(=O)O | inactive
O=C(NCc1ccc2c(c1)OCO2)C1CCN(S(=O)(=O)c2ccc(-c3cccc(F)c3)s2)CC1 | inactive
COc1cccc(-c2ccc(S(=O)(=O)N3CCC(C(=O)NCc4ccc5c(c4)OCO5)CC3)s2)c1 | inactive
CC[C@H](C)[C@H](NC(=O)c1ccc([N+](=O)[O-])cc1)C(=O)NCc1ccccc1 | inactive
CC[C@H](C)[C@H](NS(=O)(=O)c1ccc(Br)s1)C(=O)NCc1ccc(F)cc1 | inactive
CC[C@H](C)[C@H](NC(=O)c1ccc([N+](=O)[O-])cc1)C(=O)NCc1ccc(F)cc1 | inactive
COc1ccc(-c2ccc(S(=O)(=O)N3CCC(C(=O)NCc4ccc5c(c4)OCO5)CC3)s2)cc1 | inactive

Reference: PubChem BioAssay AID588686 (Southern Research Specialized Biocontainment Screening …, 2011)
